The test system of this experiment is S. cerevisiae DeaD BB579, nicotinamide rescue growth, OD615 48 h. The experiment is described as follows: rescue of nicotinamide-suppressed growth of yeast BB579, dose response, yeast lifespan extension project, S. cerevisiae (AID 809). The procedure, abridged: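 System – S. cerevisiae DeaD strain BB579 · Buffer or medium – CSMM-D glucose restrictive medium · Times – culture pre-incubation 4 h, then compound exposure 48 h, both 30 °C · Signal – OD615 absorbance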

Among the data in PubChem BioAssay AID809 (SRMLSC, 2007) are EC50 values, retold here.

pEC50: −log10 of the molar value. Activity calls are given as the source filed them.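 Rule for the calls: active = EC50 for reversing nicotinamide-shortened yeast lifespan at or below a set limit; inactive = EC50 above that limit.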

Broadly, the EC50 is the concentration at which the effect is half-maximal. For the compound `O=C1C(=C(O)c2ccccc2)C(=O)c2ccccc21`, the EC50 was > 10 µM (inactive).

Regarding `COc1ccc(OC)c(C2C(C(C)=O)=C(O)C(=O)N2Cc2cccnc2)c1` (configuration not stated), the EC50 is > 10 µM (inactive).

For the compound `CC1=CS(=O)(=O)CC1Sc1nc2ccccc2[nH]1` (configuration not stated), the EC50 is > 10 µM (inactive).

On to `CCOC(=O)c1c(C)oc2c1c(C(c1cccnc1)N1CCOCC1)c(O)c1ccccc12` (configuration not stated), for which the EC50 was > 10 µM (inactive).

Usually pEC50 stands for the negative decadic logarithm of the EC50, by convention in mol/L. For the compound `N#C/C(=C\c1ccccc1)C(=O)N(c1ccccn1)C1CCCCC1`, the pEC50 was 5.18.

Consider `C=C(C(=O)c1ccccc1)C(C)CC(=O)c1ccccc1` (configuration not stated), for which the pEC50 is 5.19.

With `O=c1cc(O)c2c(=O)n(-c3ccccc3)c3c(c2o1)CCCCCC3`, the EC50 is > 10 µM (inactive).

As for `CN(c1ccccc1)c1nc2ccsc2c(=O)s1`, the EC50 was > 10 µM (inactive).

For the compound `COc1ccc2c(=O)c3c(=O)n(Cc4ccco4)c(-c4ccc(C)cc4)nc3oc2c1`, the pEC50 was 5.17.

With `COc1cc(/C=C/C(=O)C2C(=O)C=C(C)OC2=O)cc(OC)c1O` (configuration not stated), the pEC50 was 5.17.

Take `CCOC(=O)C1CCN(C(c2cc3ccc(C)c(C)c3[nH]c2=O)c2nnnn2C2CCCCC2)CC1` (configuration not stated): the EC50 was > 10 µM (inactive).

Consider `COc1ccc(N(C(=O)C(C)C)S(=O)(=O)c2ccc(Cl)cc2)cc1`, for which the EC50 was > 10 µM (inactive).

Take `CCC(=O)N1CCN(CCN=CC2=C(O)CC(c3cccs3)CC2=O)CC1` (configuration not stated): the pEC50 is 5.00.

Take `CN(C)/C=C(/C(=O)c1ccc(Cl)cc1Cl)S(=O)(=O)c1ccc(Cl)cc1`: the pEC50 was 5.26.

For the compound `O=C1C(Cl)=C(Nc2ccccc2O)C(=O)N1CCc1ccccc1`, the EC50 was > 10 µM (inactive).

In the case of `O=C(O)Cc1ccc(N=Cc2c(O)ccc3ccccc23)cc1`, the pEC50 is 5.41.

Regarding `O=CN(/C=C1\Sc2ccccc2C1=O)Cc1ccccc1`, the negative-log EC50 (pEC50) is 5.24.
